From ChEMBL document CHEMBL3228015, “Azaprostanoic acid derivatives. Inhibitors of arachidonic acid induced platelet aggregation” (1979)
Activity calls are given as the source filed them. No cut-off for these calls is given here.

Legend:
[1] = tested on: Platelet; assay: Inhibition of 300 uM arachidonate-induced platelet aggregation in human platelet-rich plasma at 10 uM by turbidometric method; type: functional
Summary of the method: (§1)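 Citrated human PRP from normal donors (no aspirin for 48 h), centrifuged at 164g to remove red cells, kept at 25 °C. Reagents added as 10 μL per 1 mL PRP. Inhibitor held at 10^-5 M while arachidonate concentration varied. Turbidometric (Born) aggregation at 37 °C over 3 min; % inhibition from a single blood sample, representative of several determinations.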

[2] = tested on: Platelet; assay: Inhibition of 500 uM arachidonate-induced platelet aggregation in human platelet-rich plasma at 10 uM by turbidometric method; type: functional; summary of the method: as §1
[3] = tested on: Platelet; assay: Inhibition of 400 uM arachidonate-induced platelet aggregation in human platelet-rich plasma at 10 uM by turbidometric method; type: functional; summary of the method: as §1
[4] = tested on: Platelet; assay: Inhibition of ADP-induced primary platelet aggregation in aspirin-treated human platelet-rich plasma at 100 uM after 2 mins by turbidometric method; type: functional
Summary of the method: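 PRP from donors free of aspirin for 48 h, centrifuged at 164g and held at 25 °C, then incubated 15 min with aspirin (1 mg/mL). Test agent (100 μM) added 2 min before 10 μM ADP. Primary aggregation compared with aspirin alone, read turbidometrically (Born) at 37 °C over 3 min.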

[5] = target: T1, Cyclooxygenase (Bos taurus) (UniProt O62664+O62698); assay: Inhibition of cyclooxygenase activity in bovine seminal vesicles assessed as arachodonic acid dependent formation of adenochrome from L-epinephrine at 100 uM; type: protein assay
Summary of the method: (§2)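 Prostaglandin synthetase from a crude freeze-dried beef seminal vesicle powder, 6.7 mg/mL per assay, solubilized with 0.05% Triton X-100. Activity measured as arachidonic acid dependent adrenochrome formation from L-epinephrine (Takeguchi–Sih method, minor modification). Highest test concentration 5×10^-4 M; indomethacin 2×10^-5 M as reference.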

[6] = target: T1, Cyclooxygenase (Bos taurus); assay: Inhibition of cyclooxygenase activity in bovine seminal vesicles assessed as arachodonic acid dependent formation of adenochrome from L-epinephrine at 500 uM; type: protein assay; summary of the method: as §2
[7] = target: T1, Cyclooxygenase (Bos taurus); assay: Inhibition of cyclooxygenase activity in bovine seminal vesicles assessed as arachodonic acid dependent formation of adenochrome from L-epinephrine at concentration of one order of magnitude greater than that necessary for 100% inhibition of platelet aggregation; summary of the method: as §2

Structure (SMILES): CCCCCNCC[C@@H]1CCC[C@@H]1CCCCCCC(=O)O
- inhibition (INH) [1]: 91%
- inhibition (INH) [2]: 0%
- inhibition (INH) [3]: 16%
- inhibition [4]: inactive
- inhibition [5]: inactive

Structure (SMILES): CCCCCCCCN[C@H]1CCC[C@@H]1CCCCCCC(=O)O (relative stereo)
- inhibition (INH) [1]: 71%
- inhibition (INH) [2]: 0%
- inhibition (INH) [3]: 7%
- inhibition [6]: 30%

Structure (SMILES): O=C(O)CCCCCC[C@H]1CCC[C@@H]1NCc1ccccc1 (relative stereo)
- inhibition (INH) [1]: 0%
- inhibition (INH) [2]: 0%
- inhibition (INH) [3]: 0%
- inhibition [4]: inactive
- inhibition [6]: inactive

Structure (SMILES): O=C(O)CCCCCC[C@@H]1CCC[C@@H]1NCc1ccccc1 (relative stereo)
- inhibition [4]: inactive

Structure (SMILES): CCCCCCCN[C@H]1CCC[C@@H]1CCCCCCC(=O)O (relative stereo)
- inhibition (INH) [1]: 100%
- inhibition [7]: < 10%
- inhibition (INH) [2]: 19%
- inhibition (INH) [3]: 66%
- inhibition [4]: inactive
- inhibition [6]: inactive

Structure (SMILES): CCCCCCCCN[C@H]1CCC[C@H]1CCCCCCC(=O)O (relative stereo)
- inhibition (INH) [1]: 50%
- inhibition (INH) [2]: 0%
- inhibition (INH) [3]: 11%
- inhibition [6]: 30%

Structure (SMILES): CCCCCCN[C@H]1CCC[C@@H]1CCCCCCC(=O)O (relative stereo)
- inhibition (INH) [1]: 14%
- inhibition (INH) [2]: 0%
- inhibition (INH) [3]: 0%
- inhibition [6]: inactive

Structure (SMILES): CCCCCCCN[C@H]1CCC[C@H]1CCCCCCC(=O)O (relative stereo)
- inhibition (INH) [1]: 43%
- inhibition (INH) [2]: 0%
- inhibition (INH) [3]: 11%
- inhibition [4]: inactive
- inhibition [6]: inactive
